Measured values taken from PubChem BioAssay AID623975 (Vanderbilt High Throughput Screening Facility, 2012).

Molecular target: G protein-activated inward rectifier potassium channel 4 (Homo sapiens) + G protein-activated inward rectifier potassium channel 1 (Homo sapiens) (UniProt P48544+P48549)
Assay: GIRK1/4 channel activators, Tl+ flux, dose response, cell-based, HEK-293 hGIRK1/4, thallium flux, FluoZin-2, concentration-response (AID 623975)
Conditions: HEK-293 hGIRK1/4, thallium flux FluoZin-2 fluorescence
Summary of the method: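 test system = HEK-293 line stably expressing hGIRK1/4 | also added = thallium stimulus at pH 7.4 with EC20 glutamate | schedule = FluoZin-2 AM dye loading ~60 min at room temperature, compound pretreatment 4 min | measured by = thallium-flux fluorescence with FluoZin-2 AM dye, F/F0 traces | repeats = triplicate wells per concentration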

Sequence of G protein-activated inward rectifier potassium channel 4 (Homo sapiens) + G protein-activated inward rectifier potassium channel 1 (Homo sapiens) (P48544 whole entry, looked up): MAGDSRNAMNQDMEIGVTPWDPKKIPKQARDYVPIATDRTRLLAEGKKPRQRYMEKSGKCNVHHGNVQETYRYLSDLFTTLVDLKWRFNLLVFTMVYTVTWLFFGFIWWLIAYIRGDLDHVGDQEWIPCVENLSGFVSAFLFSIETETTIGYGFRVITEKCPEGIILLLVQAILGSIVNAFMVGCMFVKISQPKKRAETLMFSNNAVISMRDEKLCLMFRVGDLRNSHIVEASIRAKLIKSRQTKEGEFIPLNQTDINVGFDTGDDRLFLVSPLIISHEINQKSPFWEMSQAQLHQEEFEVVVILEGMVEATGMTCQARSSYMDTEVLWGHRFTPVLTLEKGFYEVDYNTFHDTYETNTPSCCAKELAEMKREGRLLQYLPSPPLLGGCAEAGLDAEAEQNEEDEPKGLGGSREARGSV
Sequence of G protein-activated inward rectifier potassium channel 4 (Homo sapiens) + G protein-activated inward rectifier potassium channel 1 (Homo sapiens) (P48549 whole entry, looked up): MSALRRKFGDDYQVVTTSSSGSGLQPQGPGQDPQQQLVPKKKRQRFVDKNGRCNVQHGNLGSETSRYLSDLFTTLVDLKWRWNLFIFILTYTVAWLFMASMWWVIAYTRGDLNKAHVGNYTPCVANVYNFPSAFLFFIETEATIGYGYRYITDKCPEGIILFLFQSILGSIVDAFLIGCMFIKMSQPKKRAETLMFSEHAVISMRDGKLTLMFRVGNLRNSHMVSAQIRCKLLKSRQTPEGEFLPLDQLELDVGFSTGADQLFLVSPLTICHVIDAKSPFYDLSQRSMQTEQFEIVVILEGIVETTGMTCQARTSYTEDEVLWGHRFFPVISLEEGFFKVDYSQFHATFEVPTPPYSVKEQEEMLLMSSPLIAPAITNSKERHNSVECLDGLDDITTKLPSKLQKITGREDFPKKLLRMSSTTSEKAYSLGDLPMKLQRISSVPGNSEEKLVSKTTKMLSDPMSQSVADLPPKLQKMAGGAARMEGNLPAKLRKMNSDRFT

EC50: 1120 nM
Compound: Cc1cc(NC(=O)Nc2ccc(F)c(F)c2)n(-c2ccccc2)n1
